In ChEMBL document CHEMBL4130613, “Identification and Proposed Relative and Absolute Configurations of Niphimycins C-E from the Marine-Derived Streptomyces sp. IMB7-145 by Genomic Analysis” (J Nat Prod, 2018):
Converted amounts (≈) assume the structure as drawn. The source made the active and inactive calls. The calls are words filed in the database; no cut-off is given here.

How the values were obtained:
Proteus vulgaris = assay: Antibacterial activity against Proteus vulgaris ATCC 29905 after 18 hrs by agar dilution method; format: functional; conditions: ATCC 29905, 18 h
Serratia marcescens = assay: Antibacterial activity against Serratia marcescens ATCC 21074 after 18 hrs by agar dilution method; format: functional; conditions: ATCC 21074, 18 h
Enterococcus faecalis [1] = assay: Antibacterial activity against vancomycin-resistant Enterococcus faecalis ATCC 51299 after 18 hrs by agar dilution method; format: functional
Candida albicans = assay: Antifungal activity against Candida albicans ATCC 10231 after 18 hrs by agar dilution method; format: functional; conditions: ATCC 10231, 18 h
Pseudomonas aeruginosa [2] = assay: Antibacterial activity against Pseudomonas aeruginosa 12-16 after 18 hrs by agar dilution method; format: functional; conditions: 12-16, 18 h
Escherichia coli [3] = assay: Antibacterial activity against extended-spectrum beta-lactamase-negative Escherichia coli 12-14 after 18 hrs by agar dilution method; format: functional; conditions: 12-14, 18 h
Providencia rettgeri = assay: Antibacterial activity against Providencia rettgeri ATCC 31052 after 18 hrs by agar dilution method; format: functional; conditions: ATCC 31052, 18 h
Staphylococcus aureus [4] = assay: Antibacterial activity against methicillin-resistant Staphylococcus aureus 12-33 after 18 hrs by agar dilution method; format: functional
[5] = tested on: Acinetobacter calcoaceticus; assay: Antibacterial activity against Acinetobacter calcoaceticus ATCC 19606 after 18 hrs by agar dilution method; format: functional; conditions: ATCC 19606, 18 h
Citrobacter freundii = assay: Antibacterial activity against Citrobacter freundii ATCC 43864 after 18 hrs by agar dilution method; format: functional; conditions: ATCC 43864, 18 h
Staphylococcus aureus [6] = assay: Antibacterial activity against methicillin-resistant Staphylococcus aureus ATCC 33591 after 18 hrs by agar dilution method; format: functional
Escherichia coli [7] = assay: Antibacterial activity against extended-spectrum beta-lactamase-negative Escherichia coli 1515 after 18 hrs by agar dilution method; format: functional; conditions: Escherichia coli, 1515, 18 h
Proteus mirabilis = assay: Antibacterial activity against Proteus mirabilis 12-6 after 18 hrs by agar dilution method; format: functional; conditions: 12-6, 18 h
HeLa = assay: Cytotoxicity against human HeLa cells after 48 hrs by SRB assay; format: functional, cell-based
Summary of the method: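 HeLa human cervical carcinoma cells obtained from ATCC. Cytotoxicity was read by sulforhodamine B staining following an earlier published protocol, with doxorubicin hydrochloride as positive control. Values are reported as IC50.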

[8] = tested on: Stenotrophomonas maltophilia; assay: Antibacterial activity against Stenotrophomonas maltophilia ATCC 13636 after 18 hrs by agar dilution method; format: functional; conditions: ATCC 13636, 18 h
Klebsiella pneumoniae [9] = assay: Antibacterial activity against extended-spectrum beta-lactamase-negative Klebsiella pneumoniae 7 after 18 hrs by agar dilution method; format: functional; conditions: Klebsiella pneumoniae, 7, 18 h
Enterococcus faecium [10] = assay: Antibacterial activity against vancomycin-resistant Enterococcus faecium 12-1 after 18 hrs by agar dilution method; format: functional
Pseudomonas aeruginosa [11] = assay: Antibacterial activity against Pseudomonas aeruginosa PAO1 after 18 hrs by agar dilution method; format: functional; conditions: PAO1, 18 h
Enterococcus faecium [12] = assay: Antibacterial activity against vancomycin-resistant Enterococcus faecium ATCC 700221 after 18 hrs by agar dilution method; format: functional
[13] = tested on: Staphylococcus epidermidis; assay: Antibacterial activity against methicillin-resistant Staphylococcus epidermidis 12-8 after 18 hrs by agar dilution method; format: functional
Klebsiella aerogenes = assay: Antibacterial activity against Enterobacter aerogenes ATCC 13048 after 18 hrs by agar dilution method; format: functional; conditions: ATCC 13048, 18 h
Klebsiella pneumoniae [14] = assay: Antibacterial activity against extended-spectrum beta-lactamase-negative Klebsiella pneumoniae 12-4 after 18 hrs by agar dilution method; format: functional; conditions: 12-4, 18 h
Klebsiella pneumoniae [15] = assay: Antibacterial activity against extended-spectrum beta-lactamase-positive Klebsiella pneumoniae 12-8 after 18 hrs by agar dilution method; format: functional; conditions: 12-8, 18 h
Morganella morganii = assay: Antibacterial activity against Morganella morganii ATCC 25830 after 18 hrs by agar dilution method; format: functional; conditions: ATCC 25830, 18 h
Enterococcus faecalis [16] = assay: Antibacterial activity against vancomycin-resistant Enterococcus faecalis 09-9 after 18 hrs by agar dilution method; format: functional
Escherichia coli [17] = assay: Antibacterial activity against extended-spectrum beta-lactamase-negative Escherichia coli ATCC 25922 after 18 hrs by agar dilution method; format: functional; conditions: ATCC 25922, 18 h
Escherichia coli [18] = assay: Antibacterial activity against extended-spectrum beta-lactamase-positive Escherichia coli 12-15 after 18 hrs by agar dilution method; format: functional; conditions: 12-15, 18 h
Enterobacter cloacae = assay: Antibacterial activity against Enterobacter cloacae ATCC 43560 after 18 hrs by agar dilution method; format: functional; conditions: ATCC 43560, 18 h
Klebsiella pneumoniae [19] = assay: Antibacterial activity against extended-spectrum beta-lactamase-positive Klebsiella pneumoniae ATCC 700603 after 18 hrs by agar dilution method; format: functional; conditions: Klebsiella pneumoniae, 700603, 18 h
Klebsiella pneumoniae [20] = assay: Antibacterial activity against NDM-1 positive Klebsiella pneumoniae ATCC BAA-2146 after 18 hrs by agar dilution method; format: functional; conditions: ATCC BAA-2146, 18 h
Pseudomonas aeruginosa [21] = assay: Antibacterial activity against Pseudomonas aeruginosa ATCC 27853 after 18 hrs by agar dilution method; format: functional; conditions: ATCC 27853, 18 h

## CNC(=N)NCCC/C=C/CCC[C@H](C)C[C@H](C)[C@H]1OC(=O)[C@H](C)[C@H](O)/C=C/[C@H](C)[C@H](O)C[C@H](O)[C@H](C)[C@@H](O)CC[C@H](C)[C@H](O)C[C@]2(OC)O[C@H](C[C@@H](OC(=O)CC(=O)O)C[C@H](O)C[C@@H](O)[C@H](C)[C@H](O)/C=C/C=C/[C@@H]1C)C[C@H](O)[C@H]2O
Proteus vulgaris
  MIC: > 64 µg/mL
Serratia marcescens
  MIC: > 64 µg/mL
Enterococcus faecalis [1]
  Activity: Active
Candida albicans
  MIC: 8 to 32 µg/mL (≈ 6.92 to 27.7 µM)
Pseudomonas aeruginosa [2]
  MIC: > 64 µg/mL
Escherichia coli [3]
  MIC: > 64 µg/mL
Providencia rettgeri
  MIC: > 64 µg/mL
Staphylococcus aureus [4]
  Activity: Active
[5]
  MIC: > 64 µg/mL
Citrobacter freundii
  MIC: > 64 µg/mL
Staphylococcus aureus [6]
  Activity: Active
Escherichia coli [7]
  MIC: > 64 µg/mL
Proteus mirabilis
  MIC: > 64 µg/mL
HeLa
  IC50: 3 to 9 µM
[8]
  MIC: > 64 µg/mL
Klebsiella pneumoniae [9]
  MIC: > 64 µg/mL
Enterococcus faecium [10]
  Activity: Active
Pseudomonas aeruginosa [11]
  MIC: > 64 µg/mL
Enterococcus faecium [12]
  Activity: Active
[13]
  Activity: Active
Klebsiella aerogenes
  MIC: > 64 µg/mL
Klebsiella pneumoniae [14]
  MIC: > 64 µg/mL
Klebsiella pneumoniae [15]
  MIC: > 64 µg/mL
Morganella morganii
  MIC: > 64 µg/mL
Enterococcus faecalis [16]
  Activity: Active
Escherichia coli [17]
  MIC: > 64 µg/mL
Escherichia coli [18]
  MIC: > 64 µg/mL
Enterobacter cloacae
  MIC: > 64 µg/mL
Klebsiella pneumoniae [19]
  MIC: > 64 µg/mL
Klebsiella pneumoniae [20]
  MIC: > 64 µg/mL
Pseudomonas aeruginosa [21]
  MIC: > 64 µg/mL

## CNC(=N)NCCC/C=C/CCC[C@H](C)C[C@H](C)[C@H]1OC(=O)[C@H](C)[C@H](O)/C=C/[C@H](C)[C@H](O)C[C@H](O)[C@H](C)[C@@H](O)CC[C@H](C)[C@H](OC(=O)CC(=O)O)C[C@]2(O)O[C@H](C[C@@H](OC(=O)CC(=O)O)C[C@H](O)C[C@@H](O)[C@H](C)[C@H](O)/C=C/C=C/[C@@H]1C)C[C@H](O)[C@H]2O
Proteus vulgaris
  MIC: > 64 µg/mL
Serratia marcescens
  MIC: > 64 µg/mL
Enterococcus faecalis [1]
  Activity: Active
Candida albicans
  MIC: 8 to 32 µg/mL (≈ 6.51 to 26 µM)
Pseudomonas aeruginosa [2]
  MIC: > 64 µg/mL
Escherichia coli [3]
  MIC: > 64 µg/mL
Providencia rettgeri
  MIC: > 64 µg/mL
Staphylococcus aureus [4]
  Activity: Active
[5]
  MIC: > 64 µg/mL
Citrobacter freundii
  MIC: > 64 µg/mL
Staphylococcus aureus [6]
  Activity: Active
Escherichia coli [7]
  MIC: > 64 µg/mL
Proteus mirabilis
  MIC: > 64 µg/mL
HeLa
  IC50: 3 to 9 µM
[8]
  MIC: > 64 µg/mL
Klebsiella pneumoniae [9]
  MIC: > 64 µg/mL
Enterococcus faecium [10]
  Activity: Active
Pseudomonas aeruginosa [11]
  MIC: > 64 µg/mL
Enterococcus faecium [12]
  Activity: Active
[13]
  Activity: Active
Klebsiella aerogenes
  MIC: > 64 µg/mL
Klebsiella pneumoniae [14]
  MIC: > 64 µg/mL
Klebsiella pneumoniae [15]
  MIC: > 64 µg/mL
Morganella morganii
  MIC: > 64 µg/mL
Enterococcus faecalis [16]
  Activity: Active
Escherichia coli [17]
  MIC: > 64 µg/mL
Escherichia coli [18]
  MIC: > 64 µg/mL
Enterobacter cloacae
  MIC: > 64 µg/mL
Klebsiella pneumoniae [19]
  MIC: > 64 µg/mL
Klebsiella pneumoniae [20]
  MIC: > 64 µg/mL
Pseudomonas aeruginosa [21]
  MIC: > 64 µg/mL
